According to ChEMBL document CHEMBL3244396, “Synthesis and antileukemic activity of 5-substituted 2,3-dihydro-6,7-bis(hydroxymethyl)-1H-pyrrolizine diesters” (J Med Chem, 1977):

Experiments:
P388 [1] = experiment: Antitumor activity against mouse P388 cells allografted in female CDF1 mouse assessed as change in body weight at 50 mg/kg, ip administered daily for 9 days as saline with Tween-80 solution starting 24 hrs after tumor inoculation; format: functional; settings: route intraperitoneal
How it was run: (§1)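 Ascitic fluid carrying P388 cells was inoculated ip. Compound was given ip in nine daily doses, starting 24 h after inoculation, in Klucel (hydroxypropylcellulose) suspension or in saline with Tween-80. Body-weight difference (treated minus control) was recorded on day 5. Survival was scored as %T/C of median survival time, and 30-day survival counted as cure.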

Mus musculus [2] = experiment: Toxicity in female CDF1 mouse allografted with mouse P388 cells assessed as animal survival at 50 mg/kg, ip administered daily for 9 days as saline with Tween-80 solution starting 24 hrs after tumor inoculation; format: organism-based; design: dose 50 mg/kg, route intraperitoneal; settings: in vivo
How it was run: (§2)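 P-388 leukemia ascitic fluid implanted ip. Compound dosed ip in saline with Tween-80 vehicle, once daily for nine doses from 24 h after tumor inoculation. Acute toxicity scored as toxicity-day survivors per group. Survival was followed up to 30 days, with 30-day survival counted as "cure". Follows NCI screening protocols.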

Mus musculus [3] = experiment: Toxicity in female CDF1 mouse allografted with mouse P388 cells assessed as animal survival at 25 mg/kg, ip administered daily for 9 days as saline with Tween-80 solution starting 24 hrs after tumor inoculation; format: organism-based; design: dose 25 mg/kg, route intraperitoneal; settings: in vivo; how it was run: as §2
P388 [4] = experiment: Antitumor activity against mouse P388 cells allografted in male CDF1 mouse assessed as change in body weight at 400 mg/kg, ip administered daily for 9 days as saline with Tween-80 solution starting 24 hrs after tumor inoculation; format: functional; settings: route intraperitoneal; how it was run: as §1
Mus musculus [5] = experiment: Toxicity in male CDF1 mouse allografted with mouse P388 cells assessed as animal survival at 50 mg/kg, ip administered daily for 9 days as saline with Tween-80 solution starting 24 hrs after tumor inoculation; format: organism-based; design: dose 50 mg/kg, route intraperitoneal; settings: in vivo; how it was run: as §2
P388 [6] = experiment: Antitumor activity against mouse P388 cells allografted in male CDF1 mouse assessed as change in body weight at 25 mg/kg, ip administered daily for 9 days as saline with Tween-80 solution starting 24 hrs after tumor inoculation; format: functional; settings: route intraperitoneal; how it was run: as §1
P388 [7] = experiment: Antitumor activity against mouse P388 cells allografted in male CDF1 mouse assessed as disease cures by measuring 30-days host survival at 100 mg/kg, ip administered daily for 9 days as saline with Tween-80 solution starting 24 hrs after tumor inoculation relative to control; format: functional; settings: route intraperitoneal
How it was run: (§3)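 P388 ascitic cell inoculum given ip to CDF1 mice of the sex in each line. Nine daily ip doses in saline with Tween-80 as vehicle, starting 24 h after inoculation. Median survival time expressed as %T/C (>125 significant); "cure" defined as 30-day survival.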

Mus musculus [8] = experiment: Toxicity in male CDF1 mouse allografted with mouse P388 cells assessed as animal survival at 25 mg/kg, ip administered daily for 9 days as saline with Tween-80 solution starting 24 hrs after tumor inoculation; format: organism-based; design: dose 25 mg/kg, route intraperitoneal; settings: in vivo; how it was run: as §2
P388 [9] = experiment: Antitumor activity against mouse P388 cells allografted in male CDF1 mouse assessed as disease cures by measuring 30-days host survival at 25 mg/kg, ip administered daily for 9 days as saline with Tween-80 solution starting 24 hrs after tumor inoculation relative to control; format: functional; settings: route intraperitoneal; how it was run: as §3
P388 [10] = experiment: Antitumor activity against mouse P388 cells allografted in male CDF1 mouse assessed as change in body weight at 50 mg/kg, ip administered daily for 9 days as saline with Tween-80 solution starting 24 hrs after tumor inoculation; format: functional; settings: route intraperitoneal; how it was run: as §1
P388 [11] = experiment: Antitumor activity against mouse P388 cells allografted in male CDF1 mouse assessed as change in body weight at 100 mg/kg, ip administered daily for 9 days as saline with Tween-80 solution starting 24 hrs after tumor inoculation; format: functional; settings: route intraperitoneal; how it was run: as §1
Mus musculus [12] = experiment: Toxicity in male CDF1 mouse allografted with mouse P388 cells assessed as animal survival at 200 mg/kg, ip administered daily for 9 days as saline with Tween-80 solution starting 24 hrs after tumor inoculation; format: organism-based; design: dose 200 mg/kg, route intraperitoneal; settings: in vivo; how it was run: as §2
P388 [13] = experiment: Antitumor activity against mouse P388 cells allografted in female CDF1 mouse assessed as disease cures by measuring 30-days host survival at 25 mg/kg, ip administered daily for 9 days as saline with Tween-80 solution starting 24 hrs after tumor inoculation relative to control; format: functional; settings: route intraperitoneal; how it was run: as §3
Mus musculus [14] = experiment: Toxicity in female CDF1 mouse allografted with mouse P388 cells assessed as animal survival at 100 mg/kg, ip administered daily for 9 days as saline with Tween-80 solution starting 24 hrs after tumor inoculation; format: organism-based; design: dose 100 mg/kg, route intraperitoneal; settings: in vivo; how it was run: as §2
Mus musculus [15] = experiment: Toxicity in male CDF1 mouse allografted with mouse P388 cells assessed as animal survival at 100 mg/kg, ip administered daily for 9 days as saline with Tween-80 solution starting 24 hrs after tumor inoculation; format: organism-based; design: dose 100 mg/kg, route intraperitoneal; settings: in vivo; how it was run: as §2
P388 [16] = experiment: Antitumor activity against mouse P388 cells allografted in male CDF1 mouse assessed as change in body weight at 200 mg/kg, ip administered daily for 9 days as saline with Tween-80 solution starting 24 hrs after tumor inoculation; format: functional; settings: route intraperitoneal; how it was run: as §1
P388 [17] = experiment: Antitumor activity against mouse P388 cells allografted in male CDF1 mouse assessed as disease cures by measuring 30-days host survival at 50 mg/kg, ip administered daily for 9 days as saline with Tween-80 solution starting 24 hrs after tumor inoculation relative to control; format: functional; settings: route intraperitoneal; how it was run: as §3
Mus musculus [18] = experiment: Toxicity in male CDF1 mouse allografted with mouse P388 cells assessed as animal survival at 400 mg/kg, ip administered daily for 9 days as saline with Tween-80 solution starting 24 hrs after tumor inoculation; format: organism-based; design: dose 400 mg/kg, route intraperitoneal; settings: in vivo; how it was run: as §2
P388 [19] = experiment: Antitumor activity against mouse P388 cells allografted in male CDF1 mouse assessed as disease cures by measuring 30-days host survival at 200 mg/kg, ip administered daily for 9 days as saline with Tween-80 solution starting 24 hrs after tumor inoculation relative to control; format: functional; settings: route intraperitoneal; how it was run: as §3
P388 [20] = experiment: Antitumor activity against mouse P388 cells allografted in female CDF1 mouse assessed as change in body weight at 25 mg/kg, ip administered daily for 9 days as saline with Tween-80 solution starting 24 hrs after tumor inoculation; format: functional; settings: route intraperitoneal; how it was run: as §1
P388 [21] = experiment: Antitumor activity against mouse P388 cells allografted in female CDF1 mouse assessed as change in body weight at 100 mg/kg, ip administered daily for 9 days as saline with Tween-80 solution starting 24 hrs after tumor inoculation; format: functional; settings: route intraperitoneal; how it was run: as §1
P388 [22] = experiment: Antitumor activity against mouse P388 cells allografted in female CDF1 mouse assessed as disease cures by measuring 30-days host survival at 50 mg/kg, ip administered daily for 9 days as saline with Tween-80 solution starting 24 hrs after tumor inoculation relative to control; format: functional; settings: route intraperitoneal; how it was run: as §3
P388 [23] = experiment: Antitumor activity against mouse P388 cells allografted in female CDF1 mouse assessed as disease cures by measuring 30-days host survival at 100 mg/kg, ip administered daily for 9 days as saline with Tween-80 solution starting 24 hrs after tumor inoculation relative to control; format: functional; settings: route intraperitoneal; how it was run: as §3
P388 [24] = experiment: Antitumor activity against mouse P388 cells allografted in male CDF1 mouse assessed as disease cures by measuring 30-days host survival at 400 mg/kg, ip administered daily for 9 days as saline with Tween-80 solution starting 24 hrs after tumor inoculation relative to control; format: functional; settings: route intraperitoneal; how it was run: as §3

O=C(NC1CCCCC1)OCc1c(COC(=O)NC2CCCCC2)c(-c2ccc(Cl)c(Cl)c2)n2c1CCC2
Activity (P388 [1]): -2 g | Activity (Mus musculus [2]): Non-toxic | Activity (Mus musculus [3]): Non-toxic | Activity (P388 [4]): -4 g | Activity (Mus musculus [5]): Non-toxic | Activity (P388 [6]): -0.6 g | T/C (P388 [7]): 187% | Activity (Mus musculus [8]): Non-toxic | T/C (P388 [9]): 150% | Activity (P388 [10]): -0.6 g | Activity (P388 [11]): -1.2 g | Activity (Mus musculus [12]): Non-toxic | T/C (P388 [13]): 168% | Activity (Mus musculus [14]): Non-toxic | Activity (Mus musculus [15]): Non-toxic | Activity (P388 [16]): -2.8 g | T/C (P388 [17]): 166% | Activity (Mus musculus [18]): Non-toxic | T/C (P388 [19]): 91% | Activity (P388 [20]): -1.1 g | Activity (P388 [21]): -2.5 g | T/C (P388 [22]): 174% | T/C (P388 [23]): 212% | T/C (P388 [24]): 79%
